According to ChEMBL document CHEMBL4219109, “Design, synthesis and biological evaluation of novel hydroxamic acid based histone deacetylase 6 selective inhibitors bearing phenylpyrazol scaffold as surface recognition motif” (Bioorg Med Chem, 2018):

Legend:
[1] = test system: A549; experiment: Antiproliferative activity against human A549 cells after 96 hrs by MTT assay; format: functional; conditions: Homo sapiens, A549, 96 h
Procedure, shortened: (§1)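 Cells from Shanghai Cell Bank; A549 grown in high-glucose DMEM and HepG2 in MEM, both with 10% FBS plus penicillin/streptomycin, at 37°C in 5% CO₂. Seeded at 1.5-3.5×10⁴ cells/well for 24 h, then given graded compound concentrations for 96 h. MTT solution (2 mg/mL) added for 4 h, formazan dissolved in DMSO, A570 read. Growth expressed as treated/untreated cell number ratio.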

[2] = target: Histone deacetylase 3/Nuclear receptor corepressor 2 (HDAC3/NCoR2) (Homo sapiens, UniProt O15379); experiment: Inhibition of full length recombinant human C-terminal His-tagged HDAC3/N-terminal GST-tagged NCOR2 (395 to 489 residues) expressed in baculovirus infected sf9 cells using Boc-Lys-(Ac)-AMC as substrate preincubated for 15 mins followed by substrate addition measured after 60 mins by fluorescence assay
Histone deacetylase 3/Nuclear receptor corepressor 2 (HDAC3/NCoR2), sequence (O15379 whole entry, the tested form may be a part): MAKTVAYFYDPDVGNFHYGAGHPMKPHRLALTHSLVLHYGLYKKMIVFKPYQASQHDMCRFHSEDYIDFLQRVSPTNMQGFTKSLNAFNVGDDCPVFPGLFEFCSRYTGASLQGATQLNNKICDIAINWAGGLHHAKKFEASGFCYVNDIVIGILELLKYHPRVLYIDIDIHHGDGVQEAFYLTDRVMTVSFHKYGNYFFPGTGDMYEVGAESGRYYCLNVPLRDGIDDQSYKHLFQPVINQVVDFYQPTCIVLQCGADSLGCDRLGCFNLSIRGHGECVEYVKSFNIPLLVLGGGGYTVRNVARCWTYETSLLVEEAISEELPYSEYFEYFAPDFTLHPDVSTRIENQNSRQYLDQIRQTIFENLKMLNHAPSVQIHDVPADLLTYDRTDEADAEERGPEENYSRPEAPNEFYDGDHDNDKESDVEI
Histone deacetylase 3/Nuclear receptor corepressor 2 (HDAC3/NCoR2), sequence (Q9Y618 whole entry, further chain, the tested form may be a part): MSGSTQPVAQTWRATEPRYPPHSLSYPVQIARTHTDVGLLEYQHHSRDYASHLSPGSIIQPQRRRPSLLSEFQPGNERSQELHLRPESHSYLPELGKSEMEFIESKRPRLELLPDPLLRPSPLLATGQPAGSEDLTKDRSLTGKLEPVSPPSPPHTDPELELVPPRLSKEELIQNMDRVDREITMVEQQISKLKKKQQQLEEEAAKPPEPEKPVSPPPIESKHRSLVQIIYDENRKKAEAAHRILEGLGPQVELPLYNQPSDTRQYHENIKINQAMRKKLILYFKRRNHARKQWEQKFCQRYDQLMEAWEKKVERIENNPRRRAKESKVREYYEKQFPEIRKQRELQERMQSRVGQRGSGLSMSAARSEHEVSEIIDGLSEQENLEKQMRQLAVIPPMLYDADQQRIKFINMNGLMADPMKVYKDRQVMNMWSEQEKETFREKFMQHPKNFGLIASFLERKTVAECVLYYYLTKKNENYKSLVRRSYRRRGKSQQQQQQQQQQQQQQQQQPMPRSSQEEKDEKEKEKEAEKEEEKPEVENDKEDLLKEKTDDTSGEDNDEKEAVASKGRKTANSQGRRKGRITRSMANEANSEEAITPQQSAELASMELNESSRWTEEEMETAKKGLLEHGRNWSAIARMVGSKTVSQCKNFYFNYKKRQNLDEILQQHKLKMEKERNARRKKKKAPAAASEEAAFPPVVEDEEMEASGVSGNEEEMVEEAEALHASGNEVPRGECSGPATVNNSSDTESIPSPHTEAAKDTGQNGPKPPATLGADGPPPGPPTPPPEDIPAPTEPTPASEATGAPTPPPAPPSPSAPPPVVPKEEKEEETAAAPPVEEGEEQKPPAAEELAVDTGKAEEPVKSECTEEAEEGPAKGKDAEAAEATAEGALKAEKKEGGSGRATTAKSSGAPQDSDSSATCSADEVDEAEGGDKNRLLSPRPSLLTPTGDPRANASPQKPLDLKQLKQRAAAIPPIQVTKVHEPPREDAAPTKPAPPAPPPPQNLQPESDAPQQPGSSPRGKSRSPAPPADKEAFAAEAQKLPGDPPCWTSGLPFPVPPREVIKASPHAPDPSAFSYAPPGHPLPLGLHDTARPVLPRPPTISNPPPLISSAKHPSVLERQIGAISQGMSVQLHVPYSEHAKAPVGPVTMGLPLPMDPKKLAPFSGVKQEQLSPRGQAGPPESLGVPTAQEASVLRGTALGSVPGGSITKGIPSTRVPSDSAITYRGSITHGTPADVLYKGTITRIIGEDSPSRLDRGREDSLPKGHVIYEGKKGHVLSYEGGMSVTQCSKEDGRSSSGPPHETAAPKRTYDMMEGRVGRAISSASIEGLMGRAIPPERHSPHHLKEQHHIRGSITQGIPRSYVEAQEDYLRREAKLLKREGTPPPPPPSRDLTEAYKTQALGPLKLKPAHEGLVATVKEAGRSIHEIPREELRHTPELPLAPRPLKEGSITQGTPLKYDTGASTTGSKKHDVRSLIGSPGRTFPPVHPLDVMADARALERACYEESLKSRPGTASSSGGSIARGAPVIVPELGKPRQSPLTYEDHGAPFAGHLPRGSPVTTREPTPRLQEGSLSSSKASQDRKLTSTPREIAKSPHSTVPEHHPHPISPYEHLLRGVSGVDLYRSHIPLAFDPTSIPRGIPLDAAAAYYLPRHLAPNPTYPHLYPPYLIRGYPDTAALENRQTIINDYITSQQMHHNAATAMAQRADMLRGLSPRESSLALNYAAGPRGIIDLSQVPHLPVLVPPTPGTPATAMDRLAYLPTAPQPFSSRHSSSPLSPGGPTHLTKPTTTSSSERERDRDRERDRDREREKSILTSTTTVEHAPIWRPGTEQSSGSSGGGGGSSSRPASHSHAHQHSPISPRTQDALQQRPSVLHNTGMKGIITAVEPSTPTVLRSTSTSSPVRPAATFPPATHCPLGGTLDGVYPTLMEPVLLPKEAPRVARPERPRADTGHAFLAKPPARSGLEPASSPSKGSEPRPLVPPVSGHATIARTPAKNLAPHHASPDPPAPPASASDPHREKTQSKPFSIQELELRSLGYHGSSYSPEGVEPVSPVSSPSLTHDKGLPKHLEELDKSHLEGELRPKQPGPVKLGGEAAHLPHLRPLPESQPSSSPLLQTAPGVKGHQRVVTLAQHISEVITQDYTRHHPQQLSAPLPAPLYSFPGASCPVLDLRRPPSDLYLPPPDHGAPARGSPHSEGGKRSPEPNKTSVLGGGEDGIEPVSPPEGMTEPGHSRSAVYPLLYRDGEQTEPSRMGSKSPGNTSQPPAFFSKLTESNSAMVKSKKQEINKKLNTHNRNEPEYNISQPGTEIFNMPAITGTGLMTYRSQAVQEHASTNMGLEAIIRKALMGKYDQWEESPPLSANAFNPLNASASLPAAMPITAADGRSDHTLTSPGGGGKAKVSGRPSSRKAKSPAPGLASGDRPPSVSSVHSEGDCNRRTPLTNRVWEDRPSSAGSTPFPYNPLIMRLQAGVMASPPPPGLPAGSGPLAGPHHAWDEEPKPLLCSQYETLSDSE

[3] = target: Histone deacetylase; experiment: Inhibition of HDAC in human HeLa nuclear extract using Boc-Lys-(Ac)-AMC as substrate preincubated for 15 mins followed by substrate addition measured after 60 mins by fluorescence assay; format: protein assay
[4] = target: Histone deacetylase 2 (Homo sapiens, UniProt Q92769); experiment: Inhibition of full length recombinant human C-terminal His-tagged HDAC2 expressed in baculovirus infected sf9 cells using Boc-Lys-(Ac)-AMC as substrate preincubated for 15 mins followed by substrate addition measured after 60 mins by fluorescence assay
Histone deacetylase 2, sequence (Q92769 whole entry): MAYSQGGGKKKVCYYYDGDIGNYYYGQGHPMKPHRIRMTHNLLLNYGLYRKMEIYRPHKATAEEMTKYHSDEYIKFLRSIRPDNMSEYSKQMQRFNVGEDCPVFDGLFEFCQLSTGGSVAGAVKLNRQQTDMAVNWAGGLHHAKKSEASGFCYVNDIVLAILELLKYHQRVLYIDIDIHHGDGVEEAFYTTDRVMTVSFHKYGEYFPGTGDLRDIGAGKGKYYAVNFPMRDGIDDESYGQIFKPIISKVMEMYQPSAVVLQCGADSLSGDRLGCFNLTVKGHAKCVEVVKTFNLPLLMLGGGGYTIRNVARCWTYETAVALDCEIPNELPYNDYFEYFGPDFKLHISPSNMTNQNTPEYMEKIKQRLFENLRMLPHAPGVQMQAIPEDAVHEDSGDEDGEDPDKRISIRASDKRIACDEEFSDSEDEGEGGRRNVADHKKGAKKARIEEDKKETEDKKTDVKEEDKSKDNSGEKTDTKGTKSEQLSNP

[5] = test system: HepG2; experiment: Antiproliferative activity against human HepG2 cells after 96 hrs by MTT assay; format: functional; conditions: Homo sapiens, HepG2, 96 h; procedure, shortened: as §1
[6] = target: T1, Protein deacetylase HDAC6 (Homo sapiens, UniProt Q9UBN7); experiment: Inhibition of full length recombinant human N-terminal GST-tagged HDAC6 expressed in baculovirus infected sf9 cells using Boc-Lys-(Ac)-AMC as substrate preincubated for 15 mins followed by substrate addition measured after 60 mins by fluorescence assay
T1 sequence (Q9UBN7 whole entry): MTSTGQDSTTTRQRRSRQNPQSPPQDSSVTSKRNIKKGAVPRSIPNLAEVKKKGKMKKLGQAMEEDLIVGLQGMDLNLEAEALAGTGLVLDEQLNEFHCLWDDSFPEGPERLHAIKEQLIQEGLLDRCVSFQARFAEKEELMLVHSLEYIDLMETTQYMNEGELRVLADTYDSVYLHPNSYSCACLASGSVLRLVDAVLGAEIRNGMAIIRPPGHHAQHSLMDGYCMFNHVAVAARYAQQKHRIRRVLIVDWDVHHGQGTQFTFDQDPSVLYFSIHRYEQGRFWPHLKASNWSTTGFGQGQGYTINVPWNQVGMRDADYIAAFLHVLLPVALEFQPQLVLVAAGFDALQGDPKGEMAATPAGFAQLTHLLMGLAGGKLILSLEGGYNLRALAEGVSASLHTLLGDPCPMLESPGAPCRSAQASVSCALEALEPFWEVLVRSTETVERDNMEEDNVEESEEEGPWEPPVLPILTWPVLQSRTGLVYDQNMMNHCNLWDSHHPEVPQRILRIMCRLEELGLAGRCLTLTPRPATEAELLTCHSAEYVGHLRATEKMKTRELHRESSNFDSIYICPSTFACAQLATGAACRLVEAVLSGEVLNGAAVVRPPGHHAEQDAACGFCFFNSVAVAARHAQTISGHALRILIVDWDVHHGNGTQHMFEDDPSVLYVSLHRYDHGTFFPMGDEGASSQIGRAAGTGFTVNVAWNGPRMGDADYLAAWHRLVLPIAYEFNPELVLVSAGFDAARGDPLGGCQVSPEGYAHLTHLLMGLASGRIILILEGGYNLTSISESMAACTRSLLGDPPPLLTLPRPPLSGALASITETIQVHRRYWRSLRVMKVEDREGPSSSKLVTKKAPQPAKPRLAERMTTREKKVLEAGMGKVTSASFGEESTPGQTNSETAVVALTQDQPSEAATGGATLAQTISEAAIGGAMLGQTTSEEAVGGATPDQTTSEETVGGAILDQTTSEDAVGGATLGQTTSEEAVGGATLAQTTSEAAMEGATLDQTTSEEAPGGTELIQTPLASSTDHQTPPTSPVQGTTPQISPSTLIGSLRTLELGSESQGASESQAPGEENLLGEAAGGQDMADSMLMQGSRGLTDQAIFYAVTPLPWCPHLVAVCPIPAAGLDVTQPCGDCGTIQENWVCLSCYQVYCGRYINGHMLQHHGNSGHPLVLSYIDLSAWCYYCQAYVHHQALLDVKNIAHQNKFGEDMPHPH

[7] = target: T2, Histone deacetylase 8 (Homo sapiens, UniProt Q9BY41); experiment: Inhibition of full length recombinant human C-terminal His-tagged HDAC8 expressed in baculovirus infected sf9 cells using Boc-Lys-(TFA)-AMC as substrate preincubated for 15 mins followed by substrate addition measured after 60 mins by fluorescence assay
T2 sequence (Q9BY41 whole entry): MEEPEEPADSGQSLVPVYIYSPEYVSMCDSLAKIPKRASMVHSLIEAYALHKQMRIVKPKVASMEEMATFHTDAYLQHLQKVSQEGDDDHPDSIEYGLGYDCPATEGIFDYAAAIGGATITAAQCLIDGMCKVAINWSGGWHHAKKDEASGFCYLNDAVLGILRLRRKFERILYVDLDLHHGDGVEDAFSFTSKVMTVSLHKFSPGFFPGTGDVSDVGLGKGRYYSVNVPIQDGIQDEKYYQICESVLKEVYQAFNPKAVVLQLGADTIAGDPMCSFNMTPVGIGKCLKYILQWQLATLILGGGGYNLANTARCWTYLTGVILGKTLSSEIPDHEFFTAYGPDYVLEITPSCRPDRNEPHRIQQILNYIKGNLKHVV

[8] = test system: HepG2; experiment: Potency index, ratio of vorinostat GI50 to compound GI50 for human HepG2 cells; format: functional
[9] = target: Histone deacetylase 1 (Homo sapiens, UniProt Q13547); experiment: Inhibition of full length recombinant human C-terminal FLAG/His-tagged HDAC1 expressed in baculovirus infected sf9 cells using Boc-Lys-(Ac)-AMC as substrate preincubated for 15 mins followed by substrate addition measured after 60 mins by fluorescence assay
Histone deacetylase 1, sequence (Q13547 whole entry): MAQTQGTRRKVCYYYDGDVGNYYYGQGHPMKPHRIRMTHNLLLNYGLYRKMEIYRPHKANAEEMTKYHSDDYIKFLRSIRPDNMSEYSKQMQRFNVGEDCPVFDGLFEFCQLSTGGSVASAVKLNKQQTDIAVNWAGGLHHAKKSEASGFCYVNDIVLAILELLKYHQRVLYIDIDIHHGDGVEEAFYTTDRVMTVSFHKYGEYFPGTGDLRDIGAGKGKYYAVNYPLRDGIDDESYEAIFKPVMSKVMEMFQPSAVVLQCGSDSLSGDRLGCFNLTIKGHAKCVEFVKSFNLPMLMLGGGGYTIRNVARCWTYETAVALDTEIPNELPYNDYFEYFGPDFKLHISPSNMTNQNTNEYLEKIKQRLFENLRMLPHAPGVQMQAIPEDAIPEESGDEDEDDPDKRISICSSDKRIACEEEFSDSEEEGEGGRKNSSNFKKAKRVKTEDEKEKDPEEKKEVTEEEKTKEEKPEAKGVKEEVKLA

GI50 [1]: 33 µM | IC50 [2]: 1.2 µM | IC50 [3]: 1.439 µM | IC50 [4]: 1.97 µM | GI50 [5]: 3.63 µM | IC50 [6]: 0.02 µM | IC50 [7]: > 5 µM | IC50 [9]: 2.02 µM
SMILES: Cc1cc(-c2ccc(F)cc2)n(Cc2ccc(C(=O)NO)cc2)n1
RatioGI50 [8]: 6
